Test results published in ChEMBL document CHEMBL4049430, “Indazole-6-phenylcyclopropylcarboxylic Acids as Selective GPR120 Agonists with in Vivo Efficacy” (J Med Chem, 2017).
Activity calls are given as the source filed them. The calls are words filed in the database; no cut-off is given here.

Experiments:
[1] = target: T1, Free fatty acid receptor 4 (Homo sapiens, UniProt Q5NUL3); experiment: Agonist activity at human GPR120 expressed in CHO-FlpIn cells after 15 mins by DMR assay; assay type: cell-based
T1 sequence (Q5NUL3 whole entry): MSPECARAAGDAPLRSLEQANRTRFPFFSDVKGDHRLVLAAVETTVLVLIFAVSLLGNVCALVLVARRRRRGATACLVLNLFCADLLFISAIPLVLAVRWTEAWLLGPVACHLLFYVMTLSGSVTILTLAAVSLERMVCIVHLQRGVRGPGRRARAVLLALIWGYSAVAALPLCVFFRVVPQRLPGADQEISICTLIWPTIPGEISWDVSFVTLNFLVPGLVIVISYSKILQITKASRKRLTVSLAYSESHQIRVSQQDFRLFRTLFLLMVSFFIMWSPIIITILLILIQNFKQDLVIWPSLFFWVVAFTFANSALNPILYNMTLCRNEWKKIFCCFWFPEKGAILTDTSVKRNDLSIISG
In short: (§1)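 Cryopreserved CHO FlpIn cells stably expressing human or mouse GPR120 were seeded 48 h before assay, serum-starved for 24 h, then held 2 h in HBSS/20 mM HEPES/0.01% BSA (pH 7.4) with 0.5% DMSO. DMR was read over a 10 min baseline and for 15 min after addition. Runs were in duplicate, 10 points, 16 μM to 0.8 nM final, as % of maximal control agonist.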

[2] = target: T2, Free fatty acid receptor 4 (Homo sapiens) (UniProt Q5NUL3); experiment: Agonist activity at human GPR120 expressed in CHO-FlpIn cells after 15 mins by DMR assay relative to control; assay type: cell-based; in short: as §1
T2 sequence (whole entry): T1 sequence (Q5NUL3 whole entry)

[3] = target: Free fatty acid receptor 1 (Mus musculus, UniProt Q76JU9); experiment: Agonist activity at mouse GPR40 expressed in HEK293 cells assessed as increase in intracellular calcium level after 5 mins by FLUO-4-AM dye-based FLIPR assay; assay type: functional, cell-based
In short: (§2)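 HEK293s cells stably expressing mouse GPR40 were seeded 24 h before assay and loaded for 1 h with calcium 3/Fluo-4 AM in HBSS, 20 mM HEPES, 0.01% BSA, 2.5 mM probenecid, pH 7.4. FLIPR Tetra took 10 baseline reads, then read for 5 min after addition. Runs were in duplicate, 9 points, 100 μM to 7 nM final, as % of maximal eladic acid control.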

[4] = target: Free fatty acid receptor 1 (Mus musculus) (UniProt Q76JU9); experiment: Agonist activity at mouse GPR40 expressed in HEK293 cells assessed as increase in intracellular calcium level after 5 mins by FLUO-4-AM dye-based FLIPR assay relative to control; assay type: functional, cell-based; in short: as §2
[5] = Octanol-buffer partition coefficient, log D of the compound at pH 7.4 after 30 mins by LC-UV based shake-flask method
[6] = target: T3, Free fatty acid receptor 4 (Mus musculus, UniProt Q7TMA4); experiment: Agonist activity at mouse GPR120 expressed in CHO-FlpIn cells after 15 mins by DMR assay; assay type: cell-based; in short: as §1
T3 sequence (Q7TMA4 whole entry): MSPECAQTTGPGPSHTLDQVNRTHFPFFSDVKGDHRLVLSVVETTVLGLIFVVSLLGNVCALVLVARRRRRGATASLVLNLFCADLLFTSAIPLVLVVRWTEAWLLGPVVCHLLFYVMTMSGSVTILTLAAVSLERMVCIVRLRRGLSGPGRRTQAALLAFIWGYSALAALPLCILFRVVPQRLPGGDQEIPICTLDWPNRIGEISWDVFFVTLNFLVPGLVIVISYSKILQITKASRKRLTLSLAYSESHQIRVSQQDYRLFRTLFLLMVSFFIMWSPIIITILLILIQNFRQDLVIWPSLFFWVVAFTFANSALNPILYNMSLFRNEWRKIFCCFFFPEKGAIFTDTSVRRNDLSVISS

[7] = target: T4, Free fatty acid receptor 4 (Mus musculus) (UniProt Q7TMA4); experiment: Agonist activity at mouse GPR120 expressed in CHO-FlpIn cells after 15 mins by DMR assay relative to control; assay type: cell-based; in short: as §1
T4 sequence (whole entry): T3 sequence (Q7TMA4 whole entry)

[8] = Protein binding in mouse plasma assessed as unbound fraction after 24 hrs by equilibrium dialysis; assay type: ADME, cell-free
[9] = Clearance in mouse at 2.5 mg/kg, iv after 24 hrs; assay type: ADME, organism-based; settings: in vivo
[10] = Volume of distribution at steady state in mouse at 2.5 mg/kg, iv after 24 hrs; assay type: ADME, organism-based; settings: in vivo, read-out: Vdss
[11] = Cmax in mouse at 5 mg/kg administered through oral gavage after 24 hrs; assay type: ADME, organism-based; parameters: dose 5 mg/kg, route oral; settings: in vivo
[12] = Oral bioavailability in mouse at 5 mg/kg after 24 hrs; assay type: ADME, organism-based; settings: in vivo
[13] = Ratio of drug level in mouse brain to blood at 5 mg/kg administered through oral gavage after 2 hrs; assay type: ADME, organism-based
[14] = Ratio of unbound drug level in mouse brain to blood at 5 mg/kg administered through oral gavage after 2 hrs; settings: brain
Mus musculus = experiment: Antidiabetic activity in GPR120 knockout mouse assessed as reduction in glucose excursion at 100 mg/kg administered through oral gavage 30 mins prior to glucose challenge measured after 90 mins by OGTT; assay type: functional, organism-based
In short: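 OGTT used in-house C57BL/6J mice aged 10–11 weeks. GPR120 knockout and wild-type controls were bred in house, back-crossed onto C57BL/6J, and used at 9–10 weeks. Compound was given as a suspension: a concentrated stock was made at rt the day before and diluted on study day to the dosing concentrations.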

[15] = Ratio of unbound drug level in wild-type mouse brain to blood at 100 mg/kg administered through oral gavage 30 mins prior to glucose challenge measured after 90 mins; settings: brain

Free fatty acid receptor 1 (Mus musculus), sequence (Q76JU9 whole entry): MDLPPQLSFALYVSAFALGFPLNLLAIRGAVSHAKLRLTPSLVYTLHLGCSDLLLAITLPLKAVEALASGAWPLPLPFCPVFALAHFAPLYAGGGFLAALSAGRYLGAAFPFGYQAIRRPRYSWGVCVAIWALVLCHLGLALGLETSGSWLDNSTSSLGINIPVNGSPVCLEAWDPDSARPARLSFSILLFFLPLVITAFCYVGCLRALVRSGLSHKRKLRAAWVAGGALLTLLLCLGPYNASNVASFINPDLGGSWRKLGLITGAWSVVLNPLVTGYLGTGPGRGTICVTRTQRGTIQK
Free fatty acid receptor 1, sequence (Q76JU9 whole entry): as above

EC50 [1] [nM]	Efficacy [2] [%]	EC50 [3] [nM]	Efficacy [4] [%]	logD at 0.5 h [5]	SMILES	further results
710	113	1200	102	3.3	Cc1nn(-c2ccccn2)c2cc(-c3ccc(CCC(=O)O)cc3Cl)ccc12	–
> 17000	9	19000	81	–	Cc1nn(-c2ccccn2)c2cc(-c3ccc([C@H]4C[C@H]4C(=O)O)cc3)ccc12 (racemic)	–
600	113	1500	105	2.9	Cc1nn(-c2ccccn2)c2cc(-c3ccc(CCC(=O)O)cc3F)ccc12	–
260	128	2100	117	–	Cc1nn(-c2ccccn2)c2cc(-c3ccc(CCCC(=O)O)cc3)ccc12	–
4000	100	3800	31	–	C[C@@H](Cc1ccc(-c2ccc3cnn(-c4ccccn4)c3c2)cc1)C(=O)O	–
990	114	4500	106	2.4	O=C(O)CCc1ccc(-c2ccc3cnn(-c4ccccn4)c3c2)cc1	–
900	76	> 100000	12	2.6	Cc1ccc(-n2nc(C)c3cnc(-c4ccc([C@H]5C[C@@H]5C(=O)O)cc4)cc32)cc1	EC50 [6]: 640 nM; Efficacy [7]: 99%
12000	28	61000	50	–	Cc1nn(-c2ccccn2)c2cc(-c3ccc(C(C)CC(=O)O)cc3)ncc12 (configuration not stated)	–
> 17000	26	> 100000	2	–	Cc1nn(-c2ccccn2)c2cc(-c3ccc([C@@H]4C[C@H]4C(=O)O)cc3)ccc12	–
> 17000	2	1300	81	–	O=C(O)CCc1ccc(-c2ccc3c(OCc4ccccc4)nn(-c4ccccn4)c3c2)cc1	–
760	75	1100	93	3.3	CCc1nn(-c2ccccn2)c2cc(-c3ccc(CCC(=O)O)cc3)ccc12	–
78	115	> 100000	11	> 4.2	COc1nn(-c2ccc(C)cc2)c2cc(-c3ccc([C@H]4C[C@@H]4C(=O)O)cc3)cc(F)c12	fraction unbound at 24 h [8]: 0.0011; clearance [9]: 0.4 mL/min/kg; Vd [10]: 0.7 L/kg; Cmax [11]: 5 µM; bioavailability [12]: 19%; Kp at 2 h [13]: 0.44; EC50 [6]: 17 nM; Efficacy [7]: 176%
250	122	2600	96	3.3	COc1nn(-c2ccccn2)c2cc(-c3ccc(CCC(=O)O)cc3)ccc12	–
470	100	2600	126	2.8	O=C(O)CCc1ccc(-c2cc(F)c3cnn(-c4ccccn4)c3c2)cc1	–
2000	78	19000	113	2.2	N#Cc1cc(-c2ccc(CCC(=O)O)cc2)cc2c1cnn2-c1ccccn1	–
4100	79	> 100000	18	–	Cc1nn(-c2ccccn2)c2cc(-c3ccc(CC(C)(C)C(=O)O)cc3)ccc12	–

EC50 [1] [nM]	Efficacy [2] [%]	EC50 [3] [nM]	Efficacy [4] [%]	logD at 0.5 h [5]	SMILES	further results
4300	88	> 100000	18	–	C[C@H](Cc1ccc(-c2ccc3cnn(-c4ccccn4)c3c2)cc1)C(=O)O	–
> 17000	8	–	–	–	Cc1nn(-c2ccccn2)c2cc(-c3ccc(CC(=O)O)cc3)ccc12	–
–	87	–	6	–	Cc1nn(-c2ccccn2)c2cc(-c3ccc([C@H]4C[C@@H]4C(=O)O)cc3)ccc12 (racemic) [listing 1 of 2 here]	–
640	107	1400	95	–	Cc1nn(-c2ccccn2)c2cc(-c3ccc(CCC(=O)O)cc3)ccc12	–
4600	70	2600	82	2.6	Cc1cc(-c2ccc(CCC(=O)O)cc2)cc2c1cnn2-c1ccccn1	–
–	95	–	10	–	Cc1nn(-c2ccccn2)c2cc(-c3ccc([C@H]4C[C@@H]4C(=O)O)cc3)ccc12 [listing 1 of 2 here]	–
2600	78	9200	86	1.6	Cc1nn(-c2ccccn2)c2cc(-c3ccc(CCC(=O)O)cc3)ncc12	–
4800	87	2000	124	3	N#Cc1nn(-c2ccccn2)c2cc(-c3ccc(CCC(=O)O)cc3)ccc12	–
2400	80	6100	47	2.2	Cc1nn(-c2ccccn2)c2cc(-c3ccc(CCC(=O)O)cc3C#N)ccc12	–
> 17000	3	–	–	–	Cc1nn(-c2ccccn2)c2cc(-c3cccc(CC(=O)O)c3)ccc12	–
850	–	> 100000	–	–	Cc1nn(-c2ccccn2)c2cc(-c3ccc([C@H]4C[C@@H]4C(=O)O)cc3)ccc12 (racemic) [listing 2 of 2 here]	–
520	88	> 100000	14	4.2	Cc1ccc(-n2nc(C)c3c(F)cc(-c4ccc([C@H]5C[C@@H]5C(=O)O)cc4)cc32)cc1	EC50 [6]: 540 nM; Efficacy [7]: 112%
> 17000	28	> 100000	0	–	Cc1nn(-c2ccccn2)c2cc(-c3cccc(CCC(=O)O)c3)ccc12	–
720	82	8200	62	2.4	COc1cc(CCC(=O)O)ccc1-c1ccc2c(C)nn(-c3ccccn3)c2c1	–
690	–	> 100000	–	–	Cc1nn(-c2ccccn2)c2cc(-c3ccc([C@H]4C[C@@H]4C(=O)O)cc3)ccc12 [listing 2 of 2 here]	–

SMILES	EC50 [1] [nM]	Efficacy [2] [%]	EC50 [3] [nM]	Efficacy [4] [%]	logD at 0.5 h [5]	further results
Cc1ccc(-n2nc(C)c3ccc(-c4ccc([C@H]5C[C@@H]5C(=O)O)cc4)cc32)cc1	–	100	–	1	–	fraction unbound at 24 h [8]: 0.0049; clearance [9]: 9.6 mL/min/kg; Vd [10]: 1.2 L/kg; Cmax [11]: 7.9 µM; bioavailability [12]: 136%; Kp at 2 h [13]: 0.82; Kp uu at 2 h [14]: 0.22; Activity (Mus musculus): inactive; EC50 [6]: 510 nM; Efficacy [7]: 91%; Kp uu at 1.5 h [15]: 0.27
